The values that follow come from ChEMBL document CHEMBL1152965, “Synthesis and in vitro antiplasmodial evaluation of 4-anilino-2-trichloromethylquinazolines” (Bioorg Med Chem, 2009).

One data set has as its system K562. The data set can be described thus: Cytotoxicity against human K562 cells after 72 hrs by flow cytometry. The note with it: K562, 72 h. It is filed as cell-based. The procedure, abridged: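 Chemosensitive K562 subline, late log phase, in phenol-red-free RPMI with 10% serum. Compound range added in duplicate (DMSO <0.5%). After 72 h at 37 °C, 6% CO₂, cells stained with propidium iodide and live cells in a 100 µL sample counted by flow cytometry. IC50 from non-linear regression of dose-response curves, mean of three independent experiments.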

Data set [1] has as its system Salmonella enterica subsp. enterica. The data set can be described thus: Mutagenic activity in Salmonella Typhimurium TA97a assessed as number of spontaneous and drug-induced revertants after 48 hrs in absence of 4% S9 mixture by Ames test. To be noted: salmonella enterica subsp. enterica serovar typhimurium. It is filed as toxicity, organism-based. In outline:
(§1)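 Liquid-incubation Ames variant. Tester strains grown overnight in nutrient broth. 5×10^-3 M DMSO solution of compound added to 0.1 mL culture, with or without 4% S9 mix, 1 h at 37 °C with shaking. Top agar added and mixture plated on Vogel-Bonner agar. After 48 h at 37 °C in the dark, revertants per plate counted with a laser colony counter.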

Data set [2] has the same test system. The data set can be described thus: Mutagenic activity in Salmonella Typhimurium TA97a assessed as number of spontaneous and drug-induced revertants after 48 hrs in presence of 4% S9 mixture by Ames test. It is filed as toxicity, organism-based. To be noted: salmonella enterica subsp. enterica serovar typhimurium. The procedure, abridged:
as §1
(In general: The Ames test uses bacterial strains that need an amino acid and regain growth without it when mutated back.)

Data set [3] shares this test system. The data set can be described thus: Mutagenic activity in Salmonella Typhimurium TA102 assessed as number of spontaneous and drug-induced revertants after 48 hrs in presence of 4% S9 mixture by Ames test. It is filed as toxicity, organism-based. To be noted: salmonella enterica subsp. enterica serovar typhimurium. The procedure, abridged: as §1
Another data set has as its system Leishmania donovani. Description: Antileishmanial activity against Leishmania donovani HOM/IN/01/2001 promastigotes after 72 hrs by flow cytometry. It is filed as functional, organism-based. The note with it: HOM/IN/01/2001, 72 h. In outline:
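GFP-transfected promastigotes, log phase, in M199 with 10% FCS and 500 µg/mL G418, seeded at 10⁵ parasites/mL. Compounds in DMSO (final <0.5% v/v) added in duplicate over a concentration range. Incubated 72 h at 27 °C.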
In general terms: A flow cytometer gives signals particle by particle.

Data set [4] relates to Salmonella enterica subsp. enterica. Description: Mutagenic activity in Salmonella Typhimurium TA98 assessed as number of spontaneous and drug-induced revertants after 48 hrs in presence of 4% S9 mixture by Ames test. It is filed as toxicity, organism-based. To be noted: salmonella enterica subsp. enterica serovar typhimurium. The procedure, abridged:
as §1

In another data set the test system is Plasmodium falciparum. The data set can be described thus: Antimalarial activity as reduced parasitaemia after 48 hrs against chloroquine, pyrimethamine and proguanil-resistant Plasmodium falciparum W2 infected in type A+ human erythrocytes by flow cytometry. It is filed as functional, organism-based. To be noted: W2, 48 h.
In data set [5] the test system is Salmonella enterica subsp. enterica. The data set can be described thus: Mutagenic activity in Salmonella Typhimurium TA102 assessed as number of spontaneous and drug-induced revertants after 48 hrs in absence of 4% S9 mixture by Ames test. The note with it: salmonella enterica subsp. enterica serovar typhimurium. It is filed as toxicity, organism-based. The procedure, abridged: as §1

The next data set relates to Toxoplasma gondii. Description: Antitoxoplasmic activity against Toxoplasma gondii tachyzoites infected in HFF assessed as beta-galactosidase activity after 96 hrs by colorimetric microtiter assay. It is filed as functional, organism-based. The procedure, abridged:
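Tachyzoites of the PRU-β-Gal strain. 10⁴ HFF cells per well grown to confluence in phenol-red-free RPMI with 10% FCS. Monolayers infected with 2.10³ parasites per well for 3 h, then compounds in DMSO (final <0.5%) added in triplicate. Incubated 96 h at 37 °C, 6% CO₂. CPRG added at 500 µM final for a further 24 h. Read at 570/630 nm, blanked on uninfected wells. IC50 from three independent experiments.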

For data set [6], the system named is Salmonella enterica subsp. enterica. The data set can be described thus: Mutagenic activity in Salmonella Typhimurium TA98 assessed as number of spontaneous and drug-induced revertants after 48 hrs in absence of 4% S9 mixture by Ames test. It is filed as toxicity, organism-based. To be noted: salmonella enterica subsp. enterica serovar typhimurium. In outline: as §1

The test system is the same in data set [7]. The data set can be described thus: Mutagenic activity in Salmonella Typhimurium TA100 assessed as number of spontaneous and drug-induced revertants after 48 hrs in presence of 4% S9 mixture by Ames test. To be noted: salmonella enterica subsp. enterica serovar typhimurium. It is filed as toxicity, organism-based. The procedure, abridged: as §1
Data set [8] can be described thus: Selectivity index, ratio of IC50 for human K562 cells to IC50 for chloroquine, pyrimethamine and proguanil-resistant Plasmodium falciparum W2. To be noted: K562 cells (cytotoxicity) versus Plasmodium falciparum W2, read-out: Ratio IC50. It is filed as toxicity, cell-based. The procedure, abridged: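 SI = K562 IC50 / W2 IC50. Live cells counted by flow cytometry after propidium iodide stain. IC50 by non-linear regression, mean of three independent experiments.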

For another data set, the system named is HepG2. Description: Cytotoxicity against human HepG2 cells after 72 hrs by MTT assay. It is filed as cell-based. The note with it: HepG2, 72 h. In outline: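 HepG2 cells plated in RPMI with 10% FBS and grown 24 h, then exposed to a range of compound concentrations for 72 h at 37 °C, 6% CO₂. MTT (5 mg/mL stock) added for 2 h, formazan dissolved in DMSO and read at 570 nm against 630 nm. Viability expressed as percent of untreated control. CC50 taken from the dose-response curve.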
On the technique in general: Formazan colour is commonly taken as a measure of viable cells.

Data set [9] in a line: Selectivity index, ratio IC50 for human HepG2 cells to IC50 for chloroquine, pyrimethamine and proguanil-resistant Plasmodium falciparum W2. It is filed as functional. In outline:
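SI = HepG2 IC50 / W2 IC50. MTT 2 h, formazan dissolved in DMSO, absorbance 570 nm (ref 630 nm). Viability as % of untreated control, IC50 from dose-response curve.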

Usually IC50 stands for the concentration that inhibits the measured activity by half. For `Clc1cccc(Nc2nc(C(Cl)(Cl)Cl)nc3ccccc23)c1`, the IC50 in the data set with K562 is above 50 µM; in the data set with Leishmania donovani it was above 50 µM; in the data set on Plasmodium falciparum it was 1.7 µM; in the data set with Toxoplasma gondii, above 50 µM; in the data set on HepG2, above 100 µM. Also, the Activity entry in data set [1], in data set [2], in [3], in data set [4], in [5] and in data set [6] was “Not Active” each time. Moreover, the Activity result in data set [7] was “Not Active”. Besides, the selectivity ratio in [8] is above 29.4. In data set [9], the “Ratio IC50” value is given as above 58.8.

`Cc1nc(Nc2cccc(Cl)c2)c2ccccc2n1`: the figures for the IC50 in the data set on K562, in the data set with Plasmodium falciparum and in the data set on HepG2 were 27 µM, 55 µM and 40 µM, respectively. Moreover, the selectivity ratio in [8] was determined as 0.5. Besides, the “Ratio IC50” value in data set [9] is 0.7.

`ClC(Cl)(Cl)c1nc(Nc2cccc(Br)c2)c2ccccc2n1`: the IC50 with K562 was above 50 µM; in the data set on Leishmania donovani, above 50 µM; in the data set with Plasmodium falciparum, 2.2 µM; in the data set with Toxoplasma gondii, above 50 µM; in the data set with HepG2, above 100 µM. Also, the Activity result in data set [1], in data set [2], in data set [3], in data set [4], in [5] and in [6] was “Not Active” throughout. Further, the Activity entry in data set [7] is listed as “Not Active”. Moreover, the selectivity ratio in data set [8] was above 22.7. The “Ratio IC50” value in data set [9] is above 45.5.

Regarding `Cc1nc(Nc2cccc(C(F)(F)F)c2)c2ccccc2n1`, the figures for the IC50 in the data set on K562, in the data set with Plasmodium falciparum and in the data set with HepG2 were 10 µM, 42.5 µM and 20 µM, respectively. Moreover, the selectivity ratio in data set [8] came to 0.2. Moreover, the “Ratio IC50” value in [9] is listed as 0.5.

Take `C[C@@H]1[C@H](O)[C@@H](C)/C=C/C=C/C=C/C=C/C=C/C=C/C=C/[C@H](O[C@@H]2O[C@H](C)[C@@H](O)[C@H](N)[C@@H]2O)C[C@@H]2O[C@](O)(C[C@@H](O)C[C@@H](O)[C@H](O)CC[C@@H](O)C[C@@H](O)CC(=O)O[C@H]1C)C[C@H](O)[C@H]2C(=O)O` [AMPHOTERICIN B]: the results for the IC50 in the data set on K562, in the data set with Leishmania donovani and in the data set with HepG2 were 17 µM, 0.08 µM and 10 µM, respectively.

On to `C[C@H]1c2cccc(O)c2C(=O)C2=C(O)[C@]3(O)C(=O)C(C(N)=O)=C(O)[C@@H](N(C)C)[C@@H]3[C@@H](O)[C@@H]21.O` [DOXYCYCLINE], for which the 50% inhibitory concentration (IC50) in the data set with K562 turned out to be 15 µM; with Plasmodium falciparum it was 6.5 µM; in the data set with HepG2, 20 µM. Moreover, the selectivity ratio in [8] was found to be 2.3. Further, in [9], the “Ratio IC50” value was 3.1.

For `CCc1nc(N)nc(N)c1-c1ccc(Cl)cc1` [PYRIMETHAMINE], the values for the half-inhibitory concentration (IC50) in the data set on K562, with Toxoplasma gondii and with HepG2 were 5 µM, 2 µM and 30 µM, respectively.
